Screening results: PubChem, several laboratories
UCH37 inh: blocks the human deubiquitinase UCH37; Q9Y5K5; purified proteasome/UCH37, Ub-AMC cleavage fluorescence; inhibition, % (no concentration beside the values); 330,000 compounds, 0.33% hits;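 active means mean inhibition over replicate wells above about 20%, limit read from the data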;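 further: 0% = compound-free wells with enzyme and 100% = wells lacking proteasome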
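Assay system: Proteasome-bound UCH37. Buffer or medium: pH 7.4 Tris-HCl (50 mM) with ovalbumin, ATP-MgCl2, DTT. Incubation: 30 min preincubation with enzyme, 25 min cleavage at room temperature. Measured by: fluorescence, ex 355 nm, em 460 nm. Read-out basis: percent inhibition. Control set: wells without proteasome as full block, compound-free enzyme plus substrate as uninhibited.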
MEKK3 PB1 HTS: MEKK3-MEK5 PB1 interaction, increase or decrease | Q99759 | bead-based flow cytometry, Alexa488-MEK5 binding to MEKK3; actives lie on both sides; 0 = blocked by unlabeled MEK5, 100 = vehicle | binding response (% of control), % at 10 µM | 290,000 compounds, 1.4% hits | AID 1529;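 active means binding response more than 3 SD above or below the average of its plate-row segment, actives on both sides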;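 further: Alexa488 bead fluorescence after subtracting the streptavidin-only scavenger bead signal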
MEKK2 mut-MEK5: signal of MEK5 binding to mutant human MEKK2 PB1 domain; 290,000 compounds, 0.35% hits; bead flow cytometry, Alexa488-MEK5 binding to MEKK2 mutant; AID 1530; percent response, % at 10 µM; in the data active means percent response above about 24%, passing the limit was not always enough
MEKK2 WT-MEK5: raises or lowers MEK5 binding to wildtype human MEKK2 PB1 domain; 290,000 compounds, 1.1% hits; bead flow cytometry, Alexa488-MEK5 binding to MEKK2 WT; actives lie on both sides; binding response (% of control), % at 10 µM; Q9Y2U5; in the data active means binding response below about 67% or above about 130%
UBC13 inh: human UBC13 polyubiquitination inhibition; AID 485273; inhibition, % at 20 µM; 330,000 compounds, 0.47% hits; UBC13 polyubiquitin chain formation, TR-FRET; in the data active means inhibition above about 45%, passing the limit was not always enough
Apaf-1 inh: blocks human Apaf-1 apoptosome activity. O14727. reconstituted apoptosome caspase-3 activity, DEVD-Rh110 fluorescence. inhibition, % at 20 µM. 330,000 compounds, 0.71% hits; active means inhibition of at least 40% at 20 µM;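 further: plate controls were DMSO wells for no effect and DEVD-CHO caspase inhibitor wells for full effect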
Target sequence (O14727 whole entry, looked up): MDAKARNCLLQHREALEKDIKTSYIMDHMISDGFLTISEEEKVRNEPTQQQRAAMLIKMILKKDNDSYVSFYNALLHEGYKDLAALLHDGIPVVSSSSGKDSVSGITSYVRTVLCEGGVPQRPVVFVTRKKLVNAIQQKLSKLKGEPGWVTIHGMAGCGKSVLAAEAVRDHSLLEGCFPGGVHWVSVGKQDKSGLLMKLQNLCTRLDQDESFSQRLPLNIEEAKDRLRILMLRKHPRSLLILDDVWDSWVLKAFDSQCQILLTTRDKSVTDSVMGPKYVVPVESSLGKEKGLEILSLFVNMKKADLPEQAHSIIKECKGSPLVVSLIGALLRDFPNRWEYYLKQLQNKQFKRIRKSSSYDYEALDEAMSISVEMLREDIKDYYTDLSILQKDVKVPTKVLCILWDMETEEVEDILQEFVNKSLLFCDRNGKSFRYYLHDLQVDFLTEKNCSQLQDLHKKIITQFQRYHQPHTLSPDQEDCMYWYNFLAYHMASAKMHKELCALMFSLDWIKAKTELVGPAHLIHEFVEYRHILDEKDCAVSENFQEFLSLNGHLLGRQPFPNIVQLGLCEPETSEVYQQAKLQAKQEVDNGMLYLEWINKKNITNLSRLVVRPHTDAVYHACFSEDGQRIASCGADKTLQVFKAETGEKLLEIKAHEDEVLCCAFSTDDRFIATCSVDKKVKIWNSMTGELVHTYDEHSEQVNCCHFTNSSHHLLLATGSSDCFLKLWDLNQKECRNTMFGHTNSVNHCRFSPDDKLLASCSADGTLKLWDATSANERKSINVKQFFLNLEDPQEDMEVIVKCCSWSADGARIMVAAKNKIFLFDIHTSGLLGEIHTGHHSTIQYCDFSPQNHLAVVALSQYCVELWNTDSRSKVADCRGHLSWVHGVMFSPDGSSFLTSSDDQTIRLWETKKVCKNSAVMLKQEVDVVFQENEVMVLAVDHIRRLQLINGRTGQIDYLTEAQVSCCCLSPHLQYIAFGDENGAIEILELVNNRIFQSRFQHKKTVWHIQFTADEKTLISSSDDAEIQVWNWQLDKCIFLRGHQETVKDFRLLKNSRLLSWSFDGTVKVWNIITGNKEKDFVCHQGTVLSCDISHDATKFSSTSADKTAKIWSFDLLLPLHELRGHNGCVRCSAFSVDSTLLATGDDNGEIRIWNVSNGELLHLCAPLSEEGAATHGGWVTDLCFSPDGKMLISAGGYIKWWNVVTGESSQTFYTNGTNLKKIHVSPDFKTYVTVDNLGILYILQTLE
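Material: cell-free apoptosome with Apaf-1, procaspase-3 and caspase-9; Buffer or medium: Hepes pH 7.5 with detergent and BSA; Reagent: cytochrome c trigger plus (Z-DEVD)2-Rh110 caspase-3 substrate; Times: compound with Apaf-1, dATP, procaspase-3 30 min, then 50 min reaction, room temperature; Technique: Rh110 fluorescence intensity.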
Casp3 counter: inhibits human caspase-3 in UBC13 counter-screen; shares compounds with UBC13 inh; Recombinant caspase-3, Caspase-Glo 3/7 luminescence, 60 min; inhibition, % at 20 µM; 1,400 compounds, 4% hits; AID 488856;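 active means mean inhibition across replicates above about 26%, limit read from the data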;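 further: plate controls were DMSO with caspase-3 for no effect and DMSO wells lacking enzyme for full effect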
UBC13 conf: confirmation of human UBC13 polyubiquitin inhibitors; shares compounds with UBC13 inh; UBC13 polyubiquitination, TR-FRET, biochemical; inhibition, % at 10 µM; 1,400 compounds, 68% hits; in the data active means inhibition above about 45%
* = called active by the depositor; nt = not tested or not shown. Hits are enriched below; roughly 3% of the tested compounds scored in any of these assays.

SMILES	UCH37 inh	MEKK3 PB1 HTS	MEKK2 mut-MEK5	MEKK2 WT-MEK5	UBC13 inh	Apaf-1 inh	Casp3 counter	UBC13 conf
COCc1ccc([C@@H]2C[C@H]3CN(Cc4cccnc4)C(=O)[C@]34CCCN24)o1	0.9	101.0	2.0	95.0	3.2	-18.8	nt	nt
N#Cc1c(N)nc(SCc2ccncc2)c(C#N)c1-c1cccs1	-8.8	83.0	-6.0	92.0	25.5	13.9	nt	nt
O=C(CSc1ccccc1C(=O)NCCCN1CCCC1=O)NCc1ccco1	-27.0	97.0	0.0	96.0	50.0*	-7.7	-0.4	3.5
CC(C)C1Nc2ccc(S(N)(=O)=O)cc2C2C=CCC21 (stereo not given)	3.5	86.0	2.0	82.0	0.6	38.6	nt	nt
Cc1cccc2sc(N(CCN3CCOCC3)C(=O)CCS(=O)(=O)c3ccccc3)nc12	4.1	nt	nt	nt	58.8*	10.0	0.3	79.0*
CCOc1cc(C2NN=C(c3ccccc3)S2)ccc1OCc1ccccc1Cl (stereo not given)	-16.8	97.0	-1.0	95.0	17.1	16.0	nt	nt
O=C(CSc1nc2ccsc2c(=O)n1Cc1ccc(C(=O)O)cc1)NCC1CCCO1 (stereo not given)	1.2	97.0	-1.0	97.0	69.1*	3.8	-4.1	76.6*
Cc1ccc(C(=O)NNC(=O)c2nn(-c3ccc(F)cc3)ccc2=O)cc1	5.1	93.0	-5.0	95.0	77.4*	-7.8	-6.1	96.3*
C#CCOCCOCCOCCNc1nc(N2CCN(C(=O)[C@H](CCCN=C(N)N)n3cc(C(N)[C@H](C)CC)nn3)CC2)nc(N2CCN(C(=O)[C@H](CCCN=C(N)N)n3cc(C(N)[C@@H](C)CC)nn3)CC2)n1 (stereo not given in full)	nt	nt	nt	nt	73.7*	35.7	-1.2	56.5*
CC1CCN(C(=S)Nc2ccc(SC(F)F)cc2)CC1	3.5	103.0	0.0	105.0	4.9	3.7	nt	nt
COC(=O)Cc1cc(=O)[nH]c(Nc2nc3ccccc3o2)n1	3.6	93.0	-4.0	97.0	57.9*	4.7	18.2	72.8*
Cc1cc(C)cc(N2C(=O)CN(Cc3ccccc3)C2=S)c1	5.4	105.0	3.0	108.0	-6.1	17.9	nt	nt
Cc1cc(-c2n[nH]c(=S)n2N=Cc2cccs2)n[nH]1	7.2	nt	nt	nt	nt	nt	nt	nt
COc1ccccc1NS(=O)(=O)c1cccc(C(=O)N/N=C/c2c(CO)cnc(C)c2O)c1	nt	nt	nt	nt	72.3*	-3.1	0.7	19.4
COc1cc(C=NNC(=O)c2ccc(NC(=O)C3CC3)cc2)ccc1OC(C)=O	-3.2	nt	nt	nt	nt	nt	nt	nt
COCCCNC(=O)CSc1nc2sc(C(=O)OC)c(C)c2c(=O)n1N	3.3	100.0	-2.0	102.0	-9.3	-10.2	nt	nt
COc1ccc(-c2csc(NC(C)c3nc4cc(C(=O)NCCCO)ccc4n3Cc3ccc(C)cc3)n2)cc1 (stereo not given)	3.4	106.0	3.0	110.0	53.2*	10.9	-2.6	23.0
O=C(NCC1CCCCC1)C1(CC2CC(c3ccc(Cl)cc3)=NO2)CCNCC1 (stereo not given)	5.5	104.0	-2.0	127.0	46.5*	13.5	3.2	46.9*
CCCCN(CC)CCNC(=O)c1cc2c(=O)n(CC)c3ccccc3c2s1	-258.3	104.0	8.0	121.0	72.5*	6.0	-2.9	91.3*
CCOC(=O)Cc1cc(=O)[nH]c(Nc2nc3ccccc3o2)n1	7.3	101.0	5.0	108.0	82.5*	-7.1	45.1*	92.9*
O=C(/C=C/c1ccccc1)NC1CC2CCC1C2 (stereo not given)	5.2	99.0	-2.0	100.0	-9.3	6.4	nt	nt
C#CCOCCOCCOCCNc1nc(N2CCN(C(=O)C([C@@H](C)CC)n3cc(C(N)CC(C)C)nn3)CC2)nc(N2CCN(C(=O)[C@H](CCCCN)n3cc(C(N)COC(=O)C(F)(F)F)nn3)CC2)n1 (stereo not given in full)	nt	105.0	9.0	125.0	34.5	28.3	nt	nt
O=C(CSc1nnc(NC(=O)C2CC(=O)N(c3ccccc3)C2)s1)NCC1CCCO1 (stereo not given)	1.2	99.0	7.0	108.0	-0.8	6.9	nt	nt
